{"source": "ChEMBL document CHEMBL1124898", "about": "“Novel agents effective against solid tumors: the diarylsulfonylureas. Synthesis, activities, and analysis of quantitative structure-activity relationships” (J Med Chem, 1990)", "key": {"CCRF-CEM": {"test_system": "CCRF-CEM", "experiment": "Concentration required to inhibit growth of CCRF-CEM cells in culture for 72 hr to 50% of control growth", "assay_type": "functional, cell-based", "conditions": "Homo sapiens"}, "[1]": {"experiment": "Antitumor activity in vivo against the 6C3HED lymphosarcoma dosed for 10 days at 300 mg/kg (intraperitoneal dosing for 8 days)", "assay_type": "functional", "conditions": "Mus musculus, ip", "procedure,_shortened": "(§1)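 Tumor fragments (about 1–2 mm) implanted sc via trochar into a subaxillary site of syngeneic mice (C3H, C57BL/6, Balb/C or DBA/2) or Holtz rats. Groups were 7–10 randomized animals. Compound was suspended in 2.5% Emulphor in 0.9% saline and given orally by gavage or ip, usually from the day after implantation. Tumor volume versus untreated controls was measured one day after the final dose and reported as % inhibition. Scoring bands: +++ 95–100%, ++ 80–94%.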"}, "[2]": {"experiment": "Antitumor activity in vivo against the 6C3HED lymphosarcoma, dosed for 8 days at 300 mg/kg", "conditions": "Mus musculus, 192 h"}, "[3]": {"experiment": "Antitumor activity in vivo against the 6C3HED lymphosarcoma dosed for 10 days at 300 mg/kg (ip dosing daily for 8 days)", "assay_type": "functional", "conditions": "Mus musculus, route intraperitoneal", "procedure,_shortened": "as §1"}, "[4]": {"experiment": "Antitumor activity in vivo against the 6C3HED lymphosarcoma dosed for 10 days at 275 mg/kg", "assay_type": "functional", "conditions": "Mus musculus, 192 h, in the assay text read “8 days” for “10 days”", "procedure,_shortened": "as §1"}, "[5]": {"experiment": "Antitumor activity in vivo against the 6C3HED lymphosarcoma dosed for 10 days at 600 mg/kg", "assay_type": "functional", "conditions": "Mus musculus, 192 h, in the assay text read “dosed for 8 days” for “dosed for 10 days”", "procedure,_shortened": "as §1"}, "6C3HED": {"test_system": "6C3HED", "experiment": "Antitumor activity in vivo expressed as percent of inhibition in 6C3HED-lymphosarcoma tumor cell line; 95-100% inhibition", "assay_type": "functional, Mus musculus", "procedure,_shortened": "as §1"}, "C3H": {"test_system": "C3H", "experiment": "Antitumor activity in vivo expressed as percent of inhibition in C3H-mammary adenocarcinoma cell line; 95-100% inhibition", "assay_type": "functional, Mus musculus", "procedure,_shortened": "as §1"}, "X5563": {"test_system": "X5563", "experiment": "Antitumor activity in vivo expressed as percent of inhibition in X5563-plasma cell myeloma cell line; 60-79 % inhibition", "assay_type": "functional, Mus musculus", "procedure,_shortened": "as §1"}, "[6]": {"test_system": "Lewis lung carcinoma cell line", "experiment": "Antitumor activity in vivo expressed as percent of inhibition in Lewis-lung carcinoma cell line", "assay_type": "functional, Mus musculus", "procedure,_shortened": "as §1"}, "CA-755": {"test_system": "CA-755", "experiment": "Antitumor activity in vivo expressed as percent of inhibition in CA-755-mammary adenocarcinoma tumor cell line; 95-100% inhibition", "assay_type": "functional, Mus musculus", "procedure,_shortened": "as §1"}, "M-5 (Mus musculus)": {"test_system": "M-5 (Mus musculus)", "experiment": "Antitumor activity in vivo expressed as percent of inhibition in M-5-ovarian carcinoma cell line; 95-100% inhibition"}, "B16": {"test_system": "B16", "experiment": "Antitumor activity in vivo expressed as percent of inhibition in B-16-melanoma (solid) cell line", "assay_type": "functional, Mus musculus", "procedure,_shortened": "as §1"}, "M109": {"test_system": "M109", "experiment": "Antitumor activity in vivo expressed as percent of inhibition in Madison-lung carcinoma cell line; 80-94% inhibition", "assay_type": "functional, Mus musculus", "procedure,_shortened": "as §1"}, "Rattus norvegicus": {"test_system": "Rattus norvegicus", "experiment": "Hypoglycemic activity expressed as (Maximum reduction in blood glucose in mg/dL relative to predosing glucose level)/(time in hours at which maximum reduction occurred)", "assay_type": "functional", "procedure,_shortened": "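Fed male Sprague-Dawley rats (175–200 g), four per compound, received a single oral gavage dose of 200 mg/kg suspended in 5% acacia. Tail blood was sampled before dosing and at 1, 2, 3 and 5 h, and glucose was measured by glucose oxidase/peroxidase colorimetry. Each rat served as its own control. Value = maximum fall from predose glucose (mg/dL) divided by the hour at which that maximum occurred.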"}, "P388": {"test_system": "P388", "experiment": "Antitumor activity in vivo and the activity was determined as percent increase in life span determined against P388-lymphocytic leukemia tumor cell lines; 50-99 %", "assay_type": "functional, Mus musculus", "procedure,_shortened": "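The ascites tumor inoculum of 1 × 10^6 cells was given ip to DBA/2 mice, and treatment started the next day. Compound was suspended in 2.5% Emulphor in 0.9% saline. Groups had 7–10 animals. %ILS = (MDD treated − MDD control)/MDD control × 100. Deaths before the control median day of death were counted as toxic. Values are optimal from at least two experiments.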"}, "Colon 26": {"test_system": "Colon 26", "experiment": "Antitumor activity in vivo expressed as percent of inhibition in C-26-colon carcinoma cell line; 95-100% inhibition", "assay_type": "functional, Mus musculus", "procedure,_shortened": "as §1"}}}
{"smiles": "O=C(NC(=O)c1ccccc1)Nc1ccc(Cl)cc1", "values": [{"measurement": "IC50", "setting": "CCRF-CEM", "result": "> 20", "unit": "µg/mL"}, {"measurement": "inhibition in vivo at 300 mg/kg", "setting": "[1]", "result": 0, "unit": "%"}, {"measurement": "inhibition in vivo at 300 mg/kg", "setting": "[2]", "result": 7, "unit": "%"}]}
{"smiles": "Cc1ccc(S(=O)(=O)/N=C(\\S)Nc2ccc(Cl)cc2)cc1", "values": [{"measurement": "inhibition in vivo at 300 mg/kg", "setting": "[3]", "result": 45, "unit": "%"}, {"measurement": "IC50", "setting": "CCRF-CEM", "result": 12.9, "unit": "µg/mL"}, {"measurement": "inhibition in vivo at 300 mg/kg", "setting": "[2]", "result": 35, "unit": "%"}]}
{"smiles": "Cc1ccc(S(=O)(=O)NC(=O)Nc2ccccc2)cc1", "values": [{"measurement": "IC50", "setting": "CCRF-CEM", "result": "> 20", "unit": "µg/mL"}, {"measurement": "inhibition in vivo at 275 mg/kg", "setting": "[4]", "result": 44, "unit": "%"}]}
{"smiles": "CCCCNC(=O)NS(=O)(=O)c1ccc(C)cc1", "note": "[TOLBUTAMIDE]", "values": [{"measurement": "inhibition in vivo at 600 mg/kg", "setting": "[5]", "result": 45, "unit": "%"}]}
{"smiles": "O=C(Nc1ccc(Cl)cc1)NS(=O)(=O)c1ccc2c(c1)CCC2", "note": "[SULOFENUR]", "values": [{"measurement": "Inhibition", "setting": "6C3HED", "result": 100, "unit": "%"}, {"measurement": "IC50", "setting": "CCRF-CEM", "result": 11.2, "unit": "µg/mL"}, {"measurement": "Inhibition", "setting": "C3H", "result": 100, "unit": "%"}, {"measurement": "Inhibition", "setting": "X5563", "result": 79, "unit": "%"}, {"measurement": "Inhibition", "setting": "[6]", "result": "<60", "unit": "%"}, {"measurement": "Inhibition", "setting": "CA-755", "result": 100, "unit": "%"}, {"measurement": "inhibition in vivo at 300 mg/kg", "setting": "[2]", "result": 100, "unit": "%"}, {"measurement": "Inhibition", "setting": "M-5 (Mus musculus)", "result": 100, "unit": "%"}, {"measurement": "Inhibition", "setting": "B16", "result": "<60", "unit": "%"}, {"measurement": "Inhibition", "setting": "M109", "result": 94, "unit": "%"}, {"measurement": "Ratio", "setting": "Rattus norvegicus", "result": 0}, {"measurement": "Increase in life-span", "setting": "P388", "result": 99, "unit": "%"}, {"measurement": "Inhibition", "setting": "Colon 26", "result": 100, "unit": "%"}]}
